Compound activity as filed in PubChem BioAssay.
Shown are actives, neighbours in structure and some others; about 3.7% of the full set was active somewhere.
KCNK9 inh: KCNK9 potassium channel inhibitors, primary screen, HEK293 cells, thallium flux; Potassium channel subfamily K member 9 (Homo sapiens), Q9NPC2; FluxOR thallium flux fluorescence; active compounds read low; B-score at 10 µM; 1.2% of 310,000 active; AID 488922, 2010;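 active = ratio B-score over 3 SD below the library mean, with starting fluorescence within 5 SD of its mean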;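 also: negative B-score means less thallium flux so channel inhibition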
Target sequence (Q9NPC2 whole entry, looked up): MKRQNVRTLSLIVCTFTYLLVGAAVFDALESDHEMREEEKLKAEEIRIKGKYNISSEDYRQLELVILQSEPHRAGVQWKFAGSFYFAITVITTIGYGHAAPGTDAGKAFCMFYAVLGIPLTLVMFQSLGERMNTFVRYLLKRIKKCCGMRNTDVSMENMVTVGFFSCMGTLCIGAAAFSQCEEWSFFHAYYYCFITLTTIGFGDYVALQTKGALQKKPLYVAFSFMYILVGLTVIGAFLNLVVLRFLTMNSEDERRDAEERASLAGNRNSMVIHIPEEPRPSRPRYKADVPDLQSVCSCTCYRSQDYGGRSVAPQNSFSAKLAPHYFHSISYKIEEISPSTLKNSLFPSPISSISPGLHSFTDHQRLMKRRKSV
KCNQ1 inh: inhibitors of human KCNQ1 channel, primary screen, cell-based, thallium flux, high-throughput | Potassium voltage-gated channel subfamily KQT member 1 (Homo sapiens), P51787 | CHO-K1 KCNQ1, FluxOR thallium flux fluorescence; active compounds read high | B-score at 10 µM | 1.3% of 310,000 active | AID 2642, 2010;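 active = compounds whose thallium flux B-score, printed positive for inhibition, exceeds three library SD while starting fluorescence stays within three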;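 also: channel opened by potassium depolarization with thallium stimulus after 20 min compound exposure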
hERG protect: hERG rescue from dofetilide block, primary screen, cell-based, CHO-hERG, FluxOR thallium flux, dofetilide IC70; AID 1511, 2009; activation (rescue from dofetilide block), less the hit threshold, % at 10 µM; dofetilide IC70 present; 0.51% of 310,000 active;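 active = activation above the mean of controls blocked by dofetilide plus 5 SD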;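 also: thallium influx through hERG after potassium depolarization seen as dye fluorescence rise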
KCNK3 block: human KCNK3 channel inhibitors, primary screen, CHO cells, FluxOR thallium flux, B-score. FluxOR fluorescence; active compounds read low. B-score at 10 µM. 0.84% of 340,000 active. AID 602410, 2012;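 active = B-score under library mean minus 4 SD, starting fluorescence ratio at most library mean plus 5 SD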;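 also: more negative B-score means stronger inhibition of thallium flux through KCNK3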
Kir21 inh: inhibitors of mouse Kir2.1 inward-rectifier potassium channel; 0.85% of 310,000 active; HEK293-Kir2.1, FluxOR thallium flux fluorescence; active compounds read low; B-score at 10 µM; Inward rectifier potassium channel 2 (Mus musculus), P35561;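 active = fluorescence ratio B-score at or below minus 3 SD of library scores, with starting-brightness B-score within 2 SD, cut at about -4.2 in these data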;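 also: channel flux triggered by added potassium and thallium sulfate stimulus; B-score of peak minus minimum fluorescence over baseline after thallium stimulus; more negative B-score means stronger Kir2.1 block with less thallium influx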
KCNQ1 pot: potentiators or activators of KCNQ1 channel, primary screen, cell-based, thallium flux, high-throughput; B-score at 10 µM; AID 2648, 2010; CHO-K1 KCNQ1, thallium flux FluxOR fluorescence; active compounds read high; 0.35% of 310,000 active; Potassium voltage-gated channel subfamily KQT member 1 (Homo sapiens), P51787;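 active = fluorescence ratio B-score, a plate-corrected score, at least three library SD, with initial intensity B-score within 5 SD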
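Schedule – 37 °C overnight plating, 90-min dark dye load, 20-min compound pretreatment · System – stable KCNQ1 CHO-K1 line · Probe or stimulus – thallium- and potassium-containing depolarizing buffer · Measured by – kinetic FluxOR fluorescence, 10 s baseline plus 110 s post-stimulus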
KCNQ1 block val: KCNQ1 potassium channel inhibitors, confirmation, cell-based, Tl flux, duplicate; shares compounds with KCNQ1 inh; KCNQ1 cell line, FluxOR thallium flux fluorescence; inhibition, % at 10 µM; 93% of 1,600 active;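 active = primary screen active, with duplicate mean exceeding buffer control mean plus 3 SD of buffer wells, cut at about 28% in these data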;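 also: 0% = buffer control ratio and 100% = XE991 inhibitor control ratio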
CHO KCNQ1 ctr: thallium flux effects in parental CHO cells, counter-screen for KCNQ1 inhibitor project, cell-based, Tl flux; 21% of 1,600 active; shares compounds with KCNQ1 inh; fluorescence ratio (Tl flux) at 10 µM; AID 588366, 2011; parental CHO-K1, FluxOR thallium flux fluorescence ratio; active compounds read low; zero means no signal rise above baseline;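 active = mean of duplicate thallium-flux fluorescence ratios in parental host cells more than 5 SD below the buffer control mean, cut at about 0.38 in these data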;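 also: ratio is peak minus minimum fluorescence divided by baseline fluorescence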
KCNQ1 ephys val: KCNQ1 channel inhibitors, confirmation, orthogonal assay, cell-based, automated electrophysiology; 20% of 490 active; shares compounds with KCNQ1 inh; KCNQ1-CHO cells, automated patch clamp current; AID 624120, 2012; calls only at 10 µM;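 active = KCNQ1 current drop exceeding 3 SD of negative control wells, seen in both duplicate runs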;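 also: steady state current during a 2 s step from -80 to +40 mV; negative values mean current inhibition and positive values mean potentiation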
KCNQ2 inh: KCNQ2 channel inhibition, selectivity assay for KCNQ1 inhibitor project, cell-based; shares compounds with KCNQ1 inh; inhibition, % at 10 µM; 71% of 1,600 active; AID 651746, 2012; KCNQ2 cells, FluxOR thallium flux fluorescence;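 active = mean percent inhibition of the KCNQ2 thallium signal more than 5 SD above the buffer-only control wells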;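 also: KCNQ2 expressed in CHO cells; 0% = buffer control wells and 100% = XE-991 inhibitor control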
KCNQ1 KCNE1 spec: KCNQ1/KCNE1 channel inhibition, selectivity assay for KCNQ1 inhibitor project, CHO-K1 cells, thallium flux, FluxOR | inhibition, % at 10 µM | AID 652147, 2013 | 77% of 1,600 active | shares compounds with KCNQ1 inh | FluxOR thallium flux fluorescence;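 active = mean percent inhibition of duplicate wells above the buffer-only control mean plus 3 SD of those controls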;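 also: 0% = buffer only wells and 100% = XE-991 inhibitor control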
* marks the source's active call; other numbers are inactive results.

Screening Cc1ccc(C)c(CN2CCC(CNC(=O)Nc3ccc(F)c(Cl)c3)CC2)c1 returned KCNK9 inh inactive, KCNQ1 inh 7*, hERG protect -17, KCNK3 block inactive, Kir21 inh -3.8, KCNQ1 pot inactive, KCNQ1 block val 58*, CHO KCNQ1 ctr 0.43, KCNQ2 inh inactive and KCNQ1 KCNE1 spec 42%*.
`CC(C)c1ccc(NC(=O)c2ccc(Br)o2)cc1` gave KCNK9 inh inactive, KCNQ1 inh inactive, hERG protect -5, KCNK3 block inactive, Kir21 inh 2 and KCNQ1 pot inactive.
For Cc1ccc(-n2c(=O)c3sccc3n(CC(=O)N3CCCC3)c2=O)cc1 the results were KCNK9 inh inactive, KCNQ1 inh inactive, hERG protect -2, KCNK3 block inactive, Kir21 inh -0.32 and KCNQ1 pot inactive.
`Cc1c(C(=O)Nc2nnc(C(F)(F)F)s2)oc2ccccc12` gave KCNK9 inh inactive, KCNQ1 inh 7*, hERG protect -11, KCNK3 block inactive, Kir21 inh 0.51, KCNQ1 pot inactive, KCNQ1 block val 69*, CHO KCNQ1 ctr 0.54, KCNQ2 inh inactive and KCNQ1 KCNE1 spec inactive.
CCSc1nnc(NC(=O)NC(CC)(C(F)(F)F)C(F)(F)F)s1 was read as KCNK9 inh inactive, KCNQ1 inh 7*, hERG protect -13, KCNK3 block inactive, Kir21 inh -0.12, KCNQ1 pot inactive, KCNQ1 block val 57*, CHO KCNQ1 ctr 0.5, KCNQ2 inh inactive and KCNQ1 KCNE1 spec 91%*.
O=C(COC(=O)Cc1ccc(Br)cc1)NCc1ccc(F)cc1 was read as KCNK9 inh inactive, KCNQ1 inh inactive, hERG protect -7, KCNK3 block inactive, Kir21 inh -1.5 and KCNQ1 pot inactive.
Cc1cccc(NC(=O)COc2ccccc2C(=O)NC(C)c2ccccc2)c1 (centres undefined) was read as KCNK9 inh inactive, KCNQ1 inh 7*, hERG protect -7, KCNK3 block inactive, Kir21 inh 0.02, KCNQ1 pot inactive, KCNQ1 block val 130*, CHO KCNQ1 ctr 0.4, KCNQ2 inh inactive and KCNQ1 KCNE1 spec 190%*.
Screening CN(CC(=O)Nc1cccc(S(=O)(=O)N2CCCC2)c1)CC(=O)Nc1ccc(F)c(F)c1F returned KCNK3 block inactive.
For O=C(NC(=S)Nc1ccccc1N1CCN(C(=O)c2ccccc2)CC1)c1ccccc1F the results were KCNK9 inh inactive, KCNQ1 inh 10*, hERG protect -14, KCNK3 block inactive, Kir21 inh 0.03, KCNQ1 pot inactive, KCNQ1 block val 84*, CHO KCNQ1 ctr 0.38, KCNQ2 inh 110%* and KCNQ1 KCNE1 spec 112%*.
`Cc1c2ccccc2nc2c(F)c(NCCO)c(F)c(F)c12` gave KCNK9 inh inactive, KCNQ1 inh 6*, hERG protect -24, KCNK3 block inactive, Kir21 inh -12, KCNQ1 pot inactive, KCNQ1 block val 178*, CHO KCNQ1 ctr 0.15*, KCNQ2 inh inactive and KCNQ1 KCNE1 spec inactive.
`Cc1cnc(C)c(N2CCN(Cc3nc(-c4cccc(F)c4F)oc3C)CC2)n1` gave KCNK9 inh inactive, KCNQ1 inh inactive, hERG protect -25, KCNK3 block inactive, Kir21 inh 0.75 and KCNQ1 pot inactive.
For Cc1ccc(-c2csc(NC(=O)CSc3nc4ccccc4c(=O)n3CCCN(C)C)n2)cc1 the results were KCNK9 inh inactive, KCNQ1 inh 8*, hERG protect -46, KCNK3 block inactive, Kir21 inh -1.6, KCNQ1 pot inactive, KCNQ1 block val 118*, CHO KCNQ1 ctr 0.29*, KCNQ2 inh 101%* and KCNQ1 KCNE1 spec 154%*.
`Cc1ccsc1C(=O)OCc1csc(-c2ccccc2)n1` gave KCNK9 inh -7.8*, KCNQ1 inh 7*, hERG protect -12, KCNK3 block inactive, Kir21 inh 0.93, KCNQ1 pot inactive, KCNQ1 block val 146*, CHO KCNQ1 ctr 0.41, KCNQ1 ephys val inactive, KCNQ2 inh 127%* and KCNQ1 KCNE1 spec active.
For O=C(Nc1cccc(Cl)c1)N(CCCN1CCOCC1)Cc1ccccc1F the results were KCNK9 inh inactive, KCNQ1 inh 11*, hERG protect -13, KCNK3 block inactive, Kir21 inh -0.06, KCNQ1 pot inactive, KCNQ1 block val 78*, CHO KCNQ1 ctr 0.51, KCNQ2 inh 106%* and KCNQ1 KCNE1 spec 71%*.
`COc1cccc(NC(=O)Nc2ccc(C)c(Cl)c2)c1` gave KCNK9 inh inactive, KCNQ1 inh 6*, hERG protect -9, KCNK3 block inactive, Kir21 inh 0.12, KCNQ1 pot inactive, KCNQ1 block val 76*, CHO KCNQ1 ctr 0.52, KCNQ2 inh inactive and KCNQ1 KCNE1 spec inactive.
`Cc1ccc(S(=O)(=O)NC(C)C(c2cccs2)N2CCN(C)CC2)cc1` (centres undefined) gave KCNK9 inh inactive, KCNQ1 inh inactive, hERG protect -1, KCNK3 block inactive, Kir21 inh -1.3 and KCNQ1 pot inactive.
